Laboratory results taken from ChEMBL document CHEMBL1144182, “Antimicrobial and cytotoxic arylazoenamines. Part III: antiviral activity of selected classes of arylazoenamines” (Bioorg Med Chem, 2008).
pEC50: −log10 of the molar value. Active and inactive are the calls of the source. No rule for the calls is given here.

Columns and labels:
[1] = Cytotoxicity against mock-infected human MT4 cells assessed as reduction in cell viability after 96 hrs by MTT assay; assay type: cell-based
Procedure, shortened: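 Exponentially growing MT-4 cells seeded at 1 × 10^5 cells/mL in RPMI-1640 with 10% FCS, penicillin and streptomycin, with or without serial compound dilutions. Incubated at 37 °C, 5% CO2; viability read by MTT after 96 h. CC50 is the concentration reducing mock-infected cell viability by 50%.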

[2] = Cytotoxicity against mock-infected MDBK cells assessed as reduction in cell viability after 96 hrs by MTT assay; assay type: cell-based, Bos taurus; settings: cattle
Procedure, shortened: (§1)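 Cytotoxicity run in parallel with the antiviral assays. MDBK seeded at 6 × 10^5 and BHK at 1 × 10^6 cells/mL in maintenance medium with or without serial compound dilutions. Incubated 48–96 h at 37 °C, 5% CO2, then viability read by MTT. CC50 is the concentration reducing mock-infected cell viability by 50%.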

[3] = system: Bovine viral diarrhea virus 1; assay: Antiviral activity against BVDV infected in MDBK cells assessed as protection against virus-induced cytopathogenicity after 4 days by MTT assay; assay type: functional, organism-based; settings: Bovine viral diarrhea virus isolates and strains, 96 h
Procedure, shortened: (§2)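 MDBK (BVDV) or BHK-21 (YFV) cells were seeded at 3 × 10^4 or 5 × 10^4 cells/well respectively and grown overnight to confluent monolayers at 37 °C in 5% CO2. Monolayers were infected at m.o.i. 0.01 in serum-free medium. After 1 h, MEM Earle's with 1% FCS was added, with or without serial compound dilutions. After 3–4 days at 37 °C, viability was read by MTT. EC50 was taken as 50% protection from virus-induced cytopathogenicity.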

[4] = Cytotoxicity against mock-infected BHK cells assessed as reduction in cell viability after 96 hrs by MTT assay; assay type: cell-based, Mesocricetus auratus; settings: hamster; procedure, shortened: as §1
Yellow fever virus = assay: Antiviral activity against YFV infected in BHK21 cells assessed as protection against virus-induced cytopathogenicity after 4 days by MTT assay; assay type: functional, organism-based; settings: BHK-21, 96 h; procedure, shortened: as §2
[5] = Cytotoxicity against mock-infected african green monkey Vero76 cells assessed as reduction in cell viability after 96 hrs by MTT assay; assay type: cell-based, Vero; settings: chlorocebus sabaeus
Coxsackievirus B2 = assay: Antiviral activity against CVB2 infected in Vero76 cells assessed as reduction in virus plaque formation after 4 days by MTT assay; assay type: functional, organism-based; settings: Enterovirus B, Vero 76, 96 h
[6] = system: Respiratory syncytial virus; assay: Antiviral activity against RSV infected in Vero76 cells assessed as reduction in virus plaque formation after 4 days by MTT assay; assay type: functional, organism-based; settings: human respiratory syncytial virus, Vero 76, 96 h
Poliovirus 1 = assay: Antiviral activity against Sb1 virus infected in Vero76 cells assessed as reduction in virus plaque formation after 4 days by MTT assay; assay type: functional, organism-based; settings: Enterovirus C, Sabin, Vero 76, 96 h
[7] = system: Human immunodeficiency virus 1; assay: Antiviral activity against HIV1 infected in MT4 cells assessed as virus-induced cytopathogenicity after 4 days; assay type: functional, organism-based
Vaccinia virus = assay: Antiviral activity against VV infected in Vero76 cells assessed as reduction in virus plaque formation after 4 days by MTT assay; assay type: functional, organism-based; settings: Orthopoxvirus vaccinia; Vero 76
[8] = system: Vesicular stomatitis virus; assay: Antiviral activity against VSV infected in Vero76 cells assessed as reduction in virus plaque formation after 4 days by MTT assay; assay type: functional, organism-based; settings: Vero 76

Row | SMILES | CC50 at 96 h [1] | CC50 at 96 h [2] | pEC50 [3] | CC50 at 96 h [4] | pEC50 (Yellow fever virus) | CC50 at 96 h [5] | pEC50 (Coxsackievirus B2) | pEC50 [6] | pEC50 (Poliovirus 1) | Activity [7] | Activity (Vaccinia virus) | Activity [8]
1 | CN1C=C(/N=N/c2ccc(F)c(C(F)(F)F)c2)CCC1 | > 100 µM | > 100 µM | < 4.00 | 80 µM | < 4.10 | 70 µM | 4.46 | < 4.15 | < 4.15 | inactive | inactive | inactive
2 | FC(F)(F)c1cc(/N=N\C2=C3CCCCN3CCC2)ccc1Cl | 19 µM | 35 µM | < 4.46 | 41 µM | < 4.39 | > 100 µM | 4.19 | < 4.00 | < 4.00 | inactive | inactive | inactive
3 | Fc1ccc(N2CCN(/C=C/N=N/c3ccccc3)CC2)cc1 | 17 µM | 13 µM | < 4.89 | 50 µM | 4.70 | 35 µM | 5.30 | 5.05 | < 4.46 | inactive | inactive | inactive
4 | CN1CCC/C1=C\N=N\c1ccc(Br)cc1 | 23 µM | > 100 µM | 4.96 | > 100 µM | < 4.00 | > 100 µM | 4.44 | 4.70 | < 4.00 | inactive | inactive | inactive
5 | CN1/C(=C\N=N\c2ccc(Cl)cc2)C(C)(C)c2ccccc21 | 55 µM | 72 µM | < 4.14 | 21 µM | < 4.68 | > 100 µM | < 4.00 | < 4.00 | < 4.00 | inactive | inactive | inactive
6 | C(=C\N1CCN(c2ccccc2)CC1)/N=N/c1ccccc1 | 15 µM | 5 µM | < 5.30 | 60 µM | 4.38 | 50 µM | 5.30 | 4.96 | < 4.30 | inactive | inactive | inactive
7 | CN1/C(=C\N=N\c2ccccc2)C(C)(C)c2ccccc21.[O-][Cl+3]([O-])([O-])O | 30 µM | 20 µM | < 4.70 | 47 µM | < 4.33 | 73 µM | < 4.14 | < 4.14 | < 4.14 | inactive | inactive | inactive
8 | c1ccc2c(N=NC3=C4CCCN4CCC3)nncc2c1 | 52 µM | > 100 µM | < 4.00 | > 100 µM | < 4.00 | > 100 µM | < 4.00 | 5.15 | < 4.00 | inactive | inactive | inactive
9 | C(=C\N1CCOCC1)/N=N/c1ccccc1 | 7 µM | 28 µM | < 4.55 | > 100 µM | < 4.00 | 30 µM | 5.15 | 4.82 | < 4.52 | inactive | inactive | inactive
10 | CN1C=C(/N=N/c2ccccc2Cl)CCC1 | > 100 µM | > 100 µM | 4.00 | > 100 µM | < 4.00 | > 100 µM | < 4.00 | < 4.00 | 5.10 | inactive | inactive | inactive
11 | FC(F)(F)c1cccc(/N=N\C2=C3CCCCN3CCC2)c1 | 4 µM | 8 µM | < 5.10 | 40 µM | < 4.40 | > 100 µM | 4.68 | < 4.00 | < 4.00 | inactive | inactive | inactive
12 | Clc1ccc(/N=N\C2=C3CCCCN3CCC2)cc1Cl | 35 µM | 30 µM | < 4.52 | 54 µM | < 4.27 | > 100 µM | 4.42 | < 4.00 | < 4.00 | inactive | inactive | inactive
13 | CN1CCC/C1=C\N=N\c1c(F)c(F)c(F)c(F)c1F | 8 µM | > 100 µM | < 4.00 | > 100 µM | < 4.00 | > 100 µM | < 4.00 | 4.12 | < 4.00 | inactive | inactive | inactive
14 | C(=C\N1CCSCC1)/N=N/c1ccccc1 | 19 µM | 14 µM | < 4.85 | > 100 µM | < 4.00 | 30 µM | 5.22 | < 4.52 | < 4.52 | inactive | inactive | inactive
15 | Clc1ccc(/N=N\C2=C3CCCN3CCC2)cc1 | > 100 µM | 30 µM | < 4.52 | 34 µM | < 4.47 | 75 µM | 5.00 | < 4.12 | 4.70 | inactive | inactive | inactive
16 | O=[N+]([O-])c1ccc(/N=N\C2=C3CCCCN3CCC2)cc1 | 91 µM | > 100 µM | 4.07 | > 100 µM | ≤ 4.00 | 100 µM | 4.59 | < 4.00 | < 4.00 | inactive | inactive | inactive
17 | COc1ccc(N2CCN(/C=C/N=N/c3ccccc3)CC2)cc1 | 29 µM | 19 µM | < 4.72 | 46 µM | < 4.34 | 38 µM | 5.30 | 5.22 | < 4.42 | inactive | inactive | inactive
18 | C(/N=N/c1ccccc1)=C1/CCCN1Cc1ccccc1 | 22 µM | 74 µM | < 4.13 | 31 µM | < 4.51 | 87 µM | 4.80 | 4.52 | < 4.06 | inactive | inactive | inactive
19 | O=c1cnn([C@@H]2O[C@H](CO)[C@@H](O)[C@H]2O)c(=O)[nH]1 [6-AZAURIDINE] | 2 µM | > 100 µM | < 4.00 | > 100 µM | 4.59 | 20 µM | < 4.70 | 5.92 | < 4.70 |  |  | 
20 | CN1C=C(/N=N/c2ccc(Cl)c(C(F)(F)F)c2)CCC1 | 62 µM | 28 µM |  | 44 µM | < 4.36 | 90 µM | 4.47 | < 4.05 | < 4.05 | inactive | inactive | inactive
21 | C[C@@]1(O)[C@H](O)[C@@H](CO)O[C@H]1n1cnc2c(=O)[nH]c(N)nc21 [2'-B-METHYL-GUANOSINE] | > 100 µM | > 100 µM | 5.77 | 90 µM | 6.00 | > 100 µM | 4.70 | < 4.00 | < 4.00 |  |  | 
22 | CN1C=C(/N=N/c2cccc(Br)c2)CCC1 | > 100 µM | > 100 µM | 4.72 | > 100 µM |  | > 100 µM | 4.57 | 4.74 | < 4.00 | inactive | inactive | inactive
